According to ChEMBL document CHEMBL1124368 (J Med Chem, 1989):

Assays:
Dihydrofolate reductase = target: T1, Dihydrofolate reductase (Rattus norvegicus, UniProt Q920D2); assay: In vitro inhibitory concentration against rat liver dihydrofolate reductase(DHFR); conditions: read-out: I50
T1 sequence (Q920D2 whole entry): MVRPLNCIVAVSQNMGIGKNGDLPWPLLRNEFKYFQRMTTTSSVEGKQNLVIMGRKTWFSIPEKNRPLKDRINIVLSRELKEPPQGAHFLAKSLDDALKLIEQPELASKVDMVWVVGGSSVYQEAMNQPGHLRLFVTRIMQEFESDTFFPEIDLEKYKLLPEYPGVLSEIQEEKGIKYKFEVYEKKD
Outline: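 Partially purified rat liver DHFR, prepared by the Bertino and Fischer method, assayed spectrophotometrically at 340 nm. I50 is the final inhibitor concentration that cuts the reaction rate to 50% of the uninhibited rate. […] Inhibitors were dissolved in 0.1 M HCl or 95% ethanol.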

Mus musculus [1] = assay: Tumor volume in 24 days after tumor implantation at a dose of 6.25 mg/kg/day; format: functional
Outline: (§1)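 10⁶ M5076 reticulum cell sarcoma cells were injected im into the left leg of female BDF₁ mice, five per group, on day 0. Compound in 10–20% DMSO/arachis oil was dosed ip daily on days 1–17. Tumor volumes (mm³) were recorded on days 12, 16, 20 and 24 after implantation, with NM marking a tumor that could not be measured.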

Mus musculus [2] = assay: Mean of weight gain from day 0 to day 24 at a dose of 6.25 mg/kg/day; format: functional; parameters: unit not given here
Outline: (§2)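 M5076 reticulum cell sarcoma: 10⁶ cells implanted im into the left leg of female BDF₁ mice (groups of five) on day 0. Drug in 10–20% DMSO in arachis oil was given ip daily on days 1–17. Weight change is the mean weight gain from day 0 to day 24.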

Mus musculus [3] = assay: Ratio of tumor volume of test(T) animals compared to control(C) animals x 100 T/C(%)] at a dose of 3.125 mg/kg/day; format: functional
Outline: (§3)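 M5076 reticulum cell sarcoma: 10⁶ cells implanted im into the left leg of female BDF₁ mice (groups of five) on day 0. Treatment was ip, daily on days 1–17, in 10–20% DMSO in arachis oil. T/C% is treated tumor volume over control tumor volume × 100.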

Mus musculus [4] = assay: (§4) Mean of weight gain from day 0 to day 24 at a dose of 3.125 mg/kg/day of compound; format: functional; parameters: unit not given here; outline: as §2
Mus musculus [5] = assay: Tumor volume in 24 days after tumor implantation at a dose of 3.125 mg/kg/day; format: functional; outline: as §1
Mus musculus [6] = assay: Ratio of tumor volume of test(T) animals compared to control(C) animals x 100 T/C(%)] at a dose of 6.25 mg/kg/day; format: functional; outline: as §3
Mus musculus [7] = assay: Tumor volume in 12 days after tumor implantation at a dose of 3.125 mg/kg/day of compound; NM=tumor not measureable.; format: functional, organism-based; outline: as §1
Mus musculus [8] = assay: Tumor volume in 16 days after tumor implantation at a dose of 3.125 mg/kg/day of compound; NM=tumor not measureable; format: functional, organism-based; outline: as §1
Mus musculus [9] = assay: Number of survivors versus treated on day 24 at a dose of 6.25 mg/kg/day of compound; none of them survived(0/5); format: functional
Mus musculus [10] = assay: Number of survivors versus treated on day 24 at a dose of 12.5 mg/kg/day of compound; none of them survived(0/5); format: functional
Mus musculus [11] = assay: Mean of weight gain from day 0 to day 24 at a dose of 3.125 mg/kg/day of compound (maximum activity noticed); format: functional; outline: as §2
Mus musculus [12] = assay: Number of survivors treated on day 24 at a dose of 25 mg/kg/day of compound expressed as ratio of (test/control); none of them survived(0/5); format: functional
Mus musculus [13] = assay: Tumor volume in 24 days after tumor implantation at a dose of 3.125 mg/kg/day of compound; NM=tumor not measureable; format: functional, organism-based; outline: as §1
Mus musculus [14] = assay: Ratio of tumor volume of test(T) animals compared to control(C) animals x 100 T/C(%)] at a dose of 3.125 mg/kg/day of compound; maximal activity for this system.; format: organism-based; conditions: in vivo; outline: as §3
Mus musculus [15] = assay: Tumor volume in 20 days after tumor implantation at a dose of 3.125 mg/kg/day of compound; NM=tumor not measureable; format: functional, organism-based; outline: as §1
Mus musculus [16] = assay: as §4; format: functional; outline: as §2
Mus musculus [17] = assay: Tumor volume in 20 days after tumor implantation at a dose of 3.125 mg/kg/day; format: functional; outline: as §1
Mus musculus [18] = assay: Ratio of tumor volume of test(T) animals compared to control(C) animals x 100 T/C(%)] at a dose of 25 mg/kg/day; format: functional; outline: as §3
Mus musculus [19] = assay: Mean of weight gain from day 0 to day 24 at a dose of 12.5 mg/kg/day of compound; format: functional; parameters: unit not given here; outline: as §2
Mus musculus [20] = assay: Mean of weight gain from day 0 to day 24 at a dose of 25 mg/kg/day of compound; format: functional; parameters: unit not given here; outline: as §2
Mus musculus [21] = assay: Tumor volume in 16 days after tumor implantation at a dose of 3.125 mg/kg/day of compound; format: functional; outline: as §1
Mus musculus [22] = assay: Ratio of tumor volume of test(T) animals compared to control(C) animals x 100 T/C(%)] at a dose of 12.50 mg/kg/day; format: functional; outline: as §3
Mus musculus [23] = assay: Tumor volume in 24 days after tumor implantation at a dose of 12.5 mg/kg/day; format: functional; outline: as §1
Mus musculus [24] = assay: Tumor volume in 20 days after tumor implantation at a dose of 6.25 mg/kg/day of compound; format: functional; outline: as §1
Mus musculus [25] = assay: Number of survivors versus treated on day 24 at a dose of 6.25 mg/kg/day of compound; Tumor not measurable; format: functional, organism-based
Mus musculus [26] = assay: Number of survivors versus treated on day 24 at a dose of 12.5 mg/kg/day of compound; Tumor not measurable; format: functional, organism-based

Row | Compound | IC50 (Dihydrofolate reductase) [nM] | Tumor volume (Mus musculus [1]) [mm**3] | Weight change (Mus musculus [2]) | Antitumor activity (Mus musculus [3]) [%] | Weight change (Mus musculus [4]) | Tumor volume (Mus musculus [5]) [mm**3] | Antitumor activity (Mus musculus [6]) [%] | Tumor volume (Mus musculus [17]) [mm**3] | Antitumor activity (Mus musculus [18]) [%] | Weight change (Mus musculus [19]) | Weight change (Mus musculus [20]) | Antitumor activity (Mus musculus [22]) [%] | Tumor volume (Mus musculus [23]) [mm**3] | further results
1 | CCc1nc(N)nc(N)c1-c1ccc(Cl)c([N+](=O)[O-])c1 | 80 | – | – | – | – | – | – | – | – | – | – | – | – | –
2 | CCc1nc(N)nc(N)c1-c1ccc(N2CCOCC2)c(N)c1 | > 25000 | – | – | – | – | – | – | – | – | – | – | – | – | –
3 | CCc1nc(N)nc(N)c1-c1ccc(NCc2ccc(OC)c(OC)c2)c([N+](=O)[O-])c1 | – | 324 | 0.9 | 10 | 1 | 371 | 9 | – | – | – | – | – | – | –
4 | Cc1nc(N)nc(N)c1-c1ccc(Cl)c(Cl)c1 [METOPRINE] | – | – | – | – | – | – | – | – | – | – | – | – | – | Tumor volume (Mus musculus [7]): Not measurable; Tumor volume (Mus musculus [8]): Not measurable; Survivors (Mus musculus [9]): 0; Survivors (Mus musculus [10]): 0; Weight change (Mus musculus [11]): 4.9; Survivors (Mus musculus [12]): 0; Tumor volume (Mus musculus [13]): Not measurable; T/C (Mus musculus [14]): < 8%; Tumor volume (Mus musculus [15]): Not measurable
5 | CCc1nc(N)nc(N)c1-c1ccc([N+](=O)[O-])c(NCc2ccccc2)c1 | 9200 | – | – | – | – | – | – | – | – | – | – | – | – | –
6 | CCc1nc(N)nc(N)c1-c1ccc([N+](=O)[O-])c(N(C)Cc2ccccc2)c1 | 440 | – | – | – | – | – | – | – | – | – | – | – | – | –
7 | CCc1nc(N)nc(N)c1-c1ccc(N2CCCCC2)c(N)c1 | > 25000 | – | – | – | – | – | – | – | – | – | – | – | – | –
8 | CCc1nc(N)nc(N)c1-c1ccc(N(C)Cc2ccccc2)c(N)c1 | 100 | – | – | – | – | – | – | – | – | – | – | – | – | –
9 | CCc1nc(N)nc(N)c1-c1ccc(NCc2ccc(F)cc2)c([N+](=O)[O-])c1 | – | 448 | 2.5 | 68 | – | 1555 | 20 | 539 | <8 | 2 | 4.3 | 17 | 386 | Weight change (Mus musculus [16]): 3.8; Tumor volume (Mus musculus [21]): 337 mm**3
10 | CCc1nc(N)nc(N)c1-c1ccc(N2CCCC2)c([N+](=O)[O-])c1 | 1700 | – | – | – | – | – | – | – | – | – | – | – | – | –
11 | CCc1nc(N)nc(N)c1-c1ccc(NCc2ccc(OC)cc2)c([N+](=O)[O-])c1 | 20 | 875 | 3.6 | 50 | 4.1 | 1482 | 30 | 831 | <8 | 2.3 | 0.2 | 21 | 636 | Tumor volume (Mus musculus [24]): 416 mm**3; Tumor volume (Mus musculus [21]): 306 mm**3
12 | CCc1nc(N)nc(N)c1-c1ccc(N(CC)Cc2ccccc2)c([N+](=O)[O-])c1 | – | 854 | 1.6 | 50 | 2.3 | 1375 | 31 | 698 | <8 | 1.1 | 0.8 | 12 | 316 | Survivors (Mus musculus [25]): Not measurable; Survivors (Mus musculus [26]): Not measurable; Tumor volume (Mus musculus [24]): 492 mm**3
13 | CCc1nc(N)nc(N)c1-c1ccc(NCc2ccccc2)c([N+](=O)[O-])c1 | – | 932 | 2.1 | 53 | 2.2 | 1454 | 34 | 443 | <8 | 1.6 | 1.7 | 21 | 586 | Tumor volume (Mus musculus [24]): 301 mm**3
